Reference: ChEMBL document CHEMBL3576776, “3-Nitroasterric Acid Derivatives from an Antarctic Sponge-Derived Pseudogymnoascus sp. Fungus” (2015)

Assays:
Type in all cases: functional
Aspergillus fumigatus = assay: Antifungal activity against Aspergillus fumigatus ATCC46645
In short: (§1)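 Compounds serially diluted twofold in DMSO to give 10 concentrations starting at 64 μg/mL; bacterial and fungal strains exposed by previously described methods. MIC taken as lowest concentration inhibiting ≥95% of growth after overnight incubation. Data processed to give MIC; assay robustness RZ′ factor 0.89–0.97 across experiments.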

Staphylococcus aureus [1] = assay: Antibacterial activity against methicillin-resistant Staphylococcus aureus MB5393
In short: (§2)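 Compounds twofold serially diluted in DMSO, 10 concentrations starting at 64 μg/mL. Growth inhibition read after overnight incubation. MIC taken as the lowest concentration inhibiting ≥95% of growth. Assay robustness RZ′ factor 0.89–0.97.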

Staphylococcus aureus [2] = assay: Antibacterial activity against methicillin-sensitive Staphylococcus aureus EPI167; in short: as §2
Acinetobacter baumannii = assay: Antibacterial activity against Acinetobacter baumannii CL 5973; in short: as §1
Candida albicans [3] = assay: Antifungal activity against Candida albicans ATCC64124; in short: as §1
Candida albicans [4] = assay: Antifungal activity against Candida albicans MY1055; in short: as §1
Pseudomonas aeruginosa = assay: Antibacterial activity against Pseudomonas aeruginosa PAO1; in short: as §1
Escherichia coli = assay: Antibacterial activity against Escherichia coli MB2884; in short: as §1

Measured: MIC95

COC(=O)c1c(Oc2cc(C)cc(O)c2C(=O)O)c(OC)cc(O)c1[N+](=O)[O-]
> 64 µg/mL: all assays above

COC(=O)c1c(Oc2cc(C)cc(O)c2C(=O)OCC(C)C(=O)O)c(OC)cc(O)c1[N+](=O)[O-] (configuration not stated)
> 64 µg/mL: all assays above

COC(=O)c1c(Oc2cc(C)cc(O)c2C(=O)OC(C)C(=O)O)c(OC)cc(O)c1[N+](=O)[O-] (configuration not stated)
> 64 µg/mL: all assays above

COC(=O)c1c(Oc2cc(C)cc(O)c2C(=O)OCC(C)C(=O)OC)c(OC)cc(O)c1[N+](=O)[O-] (configuration not stated)
> 64 µg/mL: all assays above
